# Entries after “also recorded” stand apart in the source; their conditions may differ.
# Legend:
# E. coli 25922 [1] = assay: MIC assay, broth microdilution; type: cell-based; details: Escherichia coli, 25922, 22 h, read-out: E. coli 25922 MIC (μg/mL)
# K. pneumoniae 10031 [2] = assay: MIC assay, broth microdilution; type: cell-based; details: Klebsiella pneumoniae, 10031, 22 h, read-out: K. pneumoniae 10031 MIC (μg/mL)
# Summary of the method: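 Broth microdilution adapted from NCCLS methods. Overnight cultures were diluted to OD600 0.006 in cation-adjusted Mueller–Hinton medium with 7% DMSO and incubated with a range of test compound concentrations at 37 °C for 22 h. MTT (5 mg/mL) was added for 3 h, solubilized with 2-propanol, and read as the absorbance difference at 570 and 690 nm. MIC was the lowest concentration with readings within 4-fold of bacteria-free wells.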
# K. pneumoniae LpxH = molecular target: T1, K. pneumoniae LpxH (Klebsiella pneumoniae, UniProt A6T5R0); assay: LpxE-coupled LpxH activity assay; type: biochemical
# T1 sequence (A6T5R0 1-240): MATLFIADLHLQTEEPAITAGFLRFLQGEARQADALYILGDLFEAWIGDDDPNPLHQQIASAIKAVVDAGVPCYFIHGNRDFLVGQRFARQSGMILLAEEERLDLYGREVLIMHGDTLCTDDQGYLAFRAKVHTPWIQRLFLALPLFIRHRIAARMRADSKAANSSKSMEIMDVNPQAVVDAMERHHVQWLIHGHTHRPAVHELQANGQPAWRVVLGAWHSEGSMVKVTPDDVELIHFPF
# Summary of the method: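 LpxE-coupled assay with GB1-K. pneumoniae LpxH-His10, 10 ng/mL final (1 ng/mL for two analogs, with an extended time course), 100 μM UDP-DAGn. Buffer: Tris-HCl pH 8.0, BSA, Triton X-100, 1 mM MnCl2, DTT, 10% DMSO. Reaction at 37 °C; time-point aliquots quenched with 5 mM EDTA, then A. aeolicus LpxE 5 μg/mL for 30 min, formic acid, malachite green, A620. Triplicates. IC50 from dose–response fit; Ki = IC50/(1+[S]/KM), KM 68.1 μM.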
# HEK293 cells = assay: In vitro cytotoxicity, CellTiter-Glo 2.0 cell viability assay; type: cell-based
# E. coli LpxH = molecular target: T2, E. coli LpxH (Escherichia coli, UniProt P43341); assay: LpxE-coupled LpxH activity assay; type: biochemical
# T2 sequence (P43341 1-240): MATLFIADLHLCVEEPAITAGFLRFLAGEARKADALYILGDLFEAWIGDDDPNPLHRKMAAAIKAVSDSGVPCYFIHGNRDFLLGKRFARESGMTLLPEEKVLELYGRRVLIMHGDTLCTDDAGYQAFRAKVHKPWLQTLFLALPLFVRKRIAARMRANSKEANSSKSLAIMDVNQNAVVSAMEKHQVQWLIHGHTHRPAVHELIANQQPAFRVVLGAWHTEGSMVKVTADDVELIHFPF
# Summary of the method: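 LpxE-coupled assay with GB1-E. coli LpxH-His10 (10 ng/mL in 2× enzyme/inhibitor mix; 0.5 ng/mL final for two analogs, with a longer time course). Mixes were preincubated 10 min at 37 °C and quenched with EDTA, then LpxE 30 min, malachite green, A620. Run in triplicate. IC50 fitted; Ki from competitive equation, KM 61.7 μM.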
# K. pneumoniae 10031 [3] = assay: Time-kill kinetics; type: cell-based
# K. pneumoniae 10031 [4] = assay: Spontaneous resistance development; type: cell-based
# Summary of the method: (§1)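 Five to six colonies per strain, from antibiotic-free LB agar, grown to OD 1 and concentrated tenfold. […] Colonies repassaged on fresh 8× MIC plates for 48 h, counted and sequenced. Frequency is resistant growth divided by initial inoculum density.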
# E. coli 25922 [5] = assay: Spontaneous resistance development; type: cell-based
# Summary of the method: as §1
# HepG2 cells = assay: In vitro cytotoxicity, CellTiter-Glo 2.0 cell viability assay; type: cell-based; details: HepG2, 100 μM (63 μg/mL), 24 h
MIC (K. pneumoniae 10031 [2]),Structure (SMILES),MIC (E. coli 25922 [1]),IC50 (K. pneumoniae LpxH),"cytotoxicity (cell viability) (HEK293 cells; HEK293, 100 μM (63 μg/mL), 24 h)",safety index (HEK293 cells; no cytotoxicity at 63 μg/mL in HEK293 or HepG2 versus MICs 0.31 and 0.04 μg/mL),IC50 (E. coli LpxH),"type of antibiotic action (K. pneumoniae 10031 [3]; time-kill, regrowth prevented up to 24 h at or above the MIC)","reduction of bacterial viability (K. pneumoniae 10031 [3]; within 6 h, at or above the MIC)","Rate of spontaneous resistance mutations @4× MIC (K. pneumoniae 10031 [4]; K. pneumoniae 10031, 4× MIC)","Rate of spontaneous resistance mutations @8× MIC (K. pneumoniae 10031 [4]; K. pneumoniae 10031, 8× MIC)","Rate of spontaneous resistance mutations @4× MIC (E. coli 25922 [5]; E. coli 25922, 4× MIC)","Rate of spontaneous resistance mutations @8× MIC (E. coli 25922 [5]; E. coli 25922, 8× MIC)",cytotoxicity (cell viability) (HepG2 cells)
0.08 µg/mL,CC(=O)N1CCc2cc(S(=O)(=O)N3CCN(c4cc(C(F)(F)F)cc(Cl)n4)CC3)ccc21 [JH-LPH-92],> 64 µg/mL,,,,,,,,,,,
1.3 µg/mL,CC(=O)N1CCc2cc(S(=O)(=O)N3CCN(c4nccc(C(F)(F)F)n4)CC3)ccc21 [JH-LPH-93],,100 nM,,,,,,,,,,
,CN(c1ccccc1C(=O)Nc1ccc(S(=O)(=O)N2CCN(c3cc(C(F)(F)F)cc(Cl)n3)CC2)cc1)S(C)(=O)=O [JH-LPH-107],0.31 µg/mL,0.13 nM,did not cause any significant cytotoxicity; also recorded: no significant cytotoxicity,> 100 fold,0.13 nM,bactericidal,> 1000 fold,2.0 × 10^-9,9.1 × 10^-10,2.5 × 10^-9,1.4 × 10^-9,did not cause any significant cytotoxicity; also recorded: no significant cytotoxicity
